Active and inactive are the calls of the source. The rule behind the calls is not given here.
Columns and labels:
[1] = target: T1, DNA topoisomerase 1 (Homo sapiens) (UniProt P11387); test: Inhibition of human recombinant Top1-mediated DNA cleavage at 0.1 to 100 uM after 20 mins relative to camptothecin; parameters: scale not given: the % may be the effect or the level left
T1 sequence (whole entry): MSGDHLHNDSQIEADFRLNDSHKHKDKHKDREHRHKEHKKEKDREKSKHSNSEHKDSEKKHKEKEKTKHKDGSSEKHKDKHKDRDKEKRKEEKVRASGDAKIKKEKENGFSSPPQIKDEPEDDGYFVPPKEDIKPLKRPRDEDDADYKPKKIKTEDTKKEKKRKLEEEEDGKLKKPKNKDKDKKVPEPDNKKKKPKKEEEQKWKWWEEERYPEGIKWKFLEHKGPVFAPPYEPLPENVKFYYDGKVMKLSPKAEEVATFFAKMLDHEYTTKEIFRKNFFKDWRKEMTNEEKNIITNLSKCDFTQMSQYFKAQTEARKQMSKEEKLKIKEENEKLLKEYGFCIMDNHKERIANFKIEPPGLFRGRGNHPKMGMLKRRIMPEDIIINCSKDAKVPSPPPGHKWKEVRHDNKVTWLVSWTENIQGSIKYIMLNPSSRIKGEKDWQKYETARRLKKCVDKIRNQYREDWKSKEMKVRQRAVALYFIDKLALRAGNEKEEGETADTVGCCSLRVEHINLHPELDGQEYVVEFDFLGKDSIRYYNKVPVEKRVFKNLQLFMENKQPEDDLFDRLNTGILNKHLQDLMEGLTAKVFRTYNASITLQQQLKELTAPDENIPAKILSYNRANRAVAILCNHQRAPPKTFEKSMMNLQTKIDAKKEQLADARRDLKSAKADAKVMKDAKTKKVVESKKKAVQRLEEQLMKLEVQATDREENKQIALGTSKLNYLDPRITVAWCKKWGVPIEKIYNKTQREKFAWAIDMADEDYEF
Outline: (§1)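 Human recombinant Top1 purified from baculovirus. Substrate is a 117-bp oligonucleotide, about 2 nM, 3′-end labelled with 32P-dGTP by Klenow fill-in. Stopped with 0.5% SDS, run on 20% denaturing PAGE and phosphorimaged. Cleavage graded 0 to +++ against 1 μM camptothecin.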

[2] = tested on: NCI-60 human cancer cell line panel (Homo sapiens); test: Cytotoxicity against NCI-60 human cancer cell line panel (mean) at 10 uM; details: pooled result: one value given for 8 cell lines, strains, targets or settings, read-out: GI
OVCAR-3 = test: Cytotoxicity against human OVCAR-3 cells; assay type: functional
Outline: (§2)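 NCI 60-cell-line screen (eight solid-tumour subpanels plus leukemia). A one-dose pass at 10−5 M came first. Selected compounds were then run at five concentrations from 10−8 to 10−4 M. GI50 is the concentration giving 50% growth inhibition.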

SF-539 = test: Cytotoxicity against human SF539 cells; assay type: functional; outline: as §2
SN12C = test: Cytotoxicity against human SN12C cells; assay type: functional; outline: as §2
HCT-116 = test: Cytotoxicity against human HCT116 cells; assay type: functional; outline: as §2
DU-145 = test: Cytotoxicity against human DU145 cells; assay type: functional; outline: as §2
HOP-62 = test: Cytotoxicity against human HOP62 cells; assay type: functional; outline: as §2
UACC-62 = test: Cytotoxicity against human UACC62 cells; assay type: functional; outline: as §2
[3] = target: T1, DNA topoisomerase 1 (Homo sapiens); test: Inhibition of human recombinant Top1-mediated DNA cleavage at 1 uM after 20 mins relative to camptothecin; outline: as §1
MCF7 = test: Cytotoxicity against human MCF7 cells; assay type: functional; outline: as §2

SMILES | Activity [1] | inhibition of growth at 10 µM [2] [%] | GI50 (OVCAR-3) [nM] | GI50 (SF-539) [nM] | GI50 (SN12C) [nM] | GI50 (HCT-116) [nM] | GI50 (DU-145) [nM] | GI50 (HOP-62) [nM] | GI50 (UACC-62) [nM] | Activity [3] | GI50 (MCF7) [nM]
CN(C)CCCc1c2c(nc3cc4c(cc13)OCCO4)-c1cc3ccccc3c(=O)n1C2 | 75% | 19 |  |  |  |  |  |  |  |  | 
Cc1cc2c(CN3CC[C@H](O)C3)c3c(nc2cc1F)-c1cc2ccccc2c(=O)n1C3 | 50% | > 25 |  |  |  |  |  |  |  |  | 
O=c1c2ccccc2cc2n1Cc1c-2nc2cc3c(cc2c1CNCCCN1CCOCC1)OCCO3 | 50% | 10.8 |  |  |  |  |  |  |  |  | 
O=c1c2ccccc2cc2n1Cc1c-2nc2ccc(Cl)cc2c1CNCCCn1ccnc1 | 50% | 30 |  |  |  |  |  |  |  |  | 
COc1cc2c3c(n(CCCNCCO)c(=O)c2cc1OC)-c1cc2c(cc1C3=O)OCO2 [LMP-744] |  |  | 500 | 40 | < 10 | 100 | < 10 | 20 | 30 | Active | < 10
CC[C@@]1(O)C(=O)OCc2c1cc1n(c2=O)Cc2cc3ccccc3nc2-1 [CAMPTOTHECIN] |  |  |  | 10 | 20 | 30 | 10 | 10 | 10 | Active | 10
Cc1cc2c(CNCCO)c3c(nc2cc1F)-c1cc2ccccc2c(=O)n1C3 | 50% | > 25 | 16800 | 9230 | 20200 | 18400 | 12200 | 11200 | 14200 |  | 1620
O=c1c2ccccc2cc2n1Cc1c-2nc2cc(Cl)ccc2c1Cn1ccnc1 | 0% | < 15 |  |  |  |  |  |  |  |  | 
COc1cc2nc3c(c(CN4CC[C@H](O)C4)c2cc1OC)Cn1c-3cc2ccccc2c1=O | inactive | 14.2 |  |  |  |  |  |  |  |  | 
CN1CCN(Cc2c3c(nc4cc5c(cc24)OCCO5)-c2cc4ccccc4c(=O)n2C3)CC1 | 50% | 23 |  |  |  |  |  |  |  |  | 
O=c1c2ccccc2cc2n1Cc1c-2nc2cc3c(cc2c1CCl)OCCO3 | 20% | 10.3 |  |  |  |  |  |  |  |  | 
O=c1c2ccccc2cc2n1Cc1c-2nc2cc(Cl)ccc2c1CN1CC[C@H](O)C1 | 20% | < 15 |  |  |  |  |  |  |  |  | 
O=c1c2ccccc2cc2n1Cc1c-2nc2cc3c(cc2c1CNCCCn1ccnc1)OCCO3 | 50% | 14.3 |  |  |  |  |  |  |  |  | 
O=c1c2ccccc2cc2n1Cc1c-2nc2cc(Cl)ccc2c1CNCCCn1ccnc1 | 20% | > 15 | 2040 | 1860 | 2090 | 1820 |  | 2000 | 1910 |  | 1660
CN(C)Cc1c2c(nc3cc4c(cc13)OCCO4)-c1cc3ccccc3c(=O)n1C2 | 75% |  | 2190 | 2690 | 2510 | 1170 | 2190 | 3310 | 1660 |  | 300
O=c1c2ccccc2cc2n1Cc1cc3ccccc3nc1-2 [ROSETTACIN] | 50% |  | > 100000 | > 100000 | > 100000 | 57300 | > 100000 | > 100000 | > 100000 |  | 60300
O=c1c2ccccc2cc2n1Cc1c-2nc2cc3c(cc2c1CCCn1ccnc1)OCCO3 | 50% |  | 7080 | 1950 | 12600 | 1950 | 2880 | 570 | 930 |  | 190
O=c1c2ccccc2cc2n1Cc1c-2nc2cc3c(cc2c1CNCCO)OCO3 | 50% |  | 1550 | 1350 | 1910 | 950 | 1820 | 660 | 470 |  | 280

Reference: ChEMBL document CHEMBL1212854, “The structure-activity relationships of A-ring-substituted aromathecin topoisomerase I inhibitors strongly support a camptothecin-like binding mode” (2010)
